These results are taken from ChEMBL document CHEMBL1123038, “Potential neuroleptic agents. 3. Chemistry and antidopaminergic properties of substituted 6-methoxysalicylamides” (J Med Chem, 1985).

Common to all, as to format: functional
Conditions in all cases: ip

In test [1] the test system is Rattus norvegicus. Put plainly: Compound was evaluated in vivo for antagonist activity against apomorphine induced behavioral syndrome such as Hyperactivity in rat after intraperitoneal administration; activity value ranges from 0.14-0.18.
Test [2] relates to Rattus norvegicus. Put plainly: Compound was evaluated in vivo its antagonist activity against apomorphine induced behavioral syndrome such as Stereotypy in rat after intraperitoneal administration; activity value ranges from 0.74-0.87. Summed up:
(§1)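 Male Sprague-Dawley rats (275–325 g) got compound ip (saline, or acetic acid/distilled water vehicle) 60 min ahead of sc apomorphine 1 mg/kg given into the neck. Stereotypy strength was scored 5, 20, 40 and 60 min after apomorphine. […] It was computed by Theil's method with Sen tie correction, using 5–6+ dose levels and 6–8 animals per dose.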

For test [3], the system named is Rattus norvegicus. Put plainly: Compound was evaluated in vivo for antagonist activity against apomorphine induced behavioral syndrome such as Hyperactivity in rat after intraperitoneal administration; activity value ranges from 1.15-1.26.
The test system of test [4] is Rattus norvegicus. Put plainly: Compound was evaluated in vivo its antagonist activity against apomorphine induced behavioral syndrome such as Stereotypy in rat after intraperitoneal administration; activity value ranges from 0.89-1.02. The essentials: as §1
Test [5] relates to Rattus norvegicus. Nature of the test: Compound was evaluated in vivo for antagonist activity against apomorphine induced behavioral syndrome such as Hyperactivity in rat after intraperitoneal administration; activity value ranges from 0.11-0.13. The essentials:
(§2)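 Male Sprague-Dawley rats (275–325 g) received test compound ip (in saline, or acetic acid plus distilled water) 60 min before apomorphine 1 mg/kg sc into the neck. Behaviour was scored at 5, 20, 40 and 60 min after apomorphine.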

For test [6], the system named is Rattus norvegicus. Nature of the test: Compound was evaluated in vivo its antagonist activity against apomorphine induced behavioral syndrome such as Stereotypy in rat after intraperitoneal administration; activity value ranges from 0.24-0.25. Summed up: as §1
Test [7] has as its system Rattus norvegicus. Put plainly: Compound was evaluated in vivo for antagonist activity against apomorphine induced behavioral syndrome such as Hyperactivity in rat after intraperitoneal administration; activity value ranges from 0.42-0.43.
The test system of test [8] is Rattus norvegicus. Nature of the test: Compound was evaluated in vivo its antagonist activity against apomorphine induced behavioral syndrome such as Stereotypy in rat after intraperitoneal administration; activity value ranges from 0.65-0.66. The essentials:
as §1

The subject of test [9] is Rattus norvegicus. Put plainly: Compound was evaluated in vivo its antagonist activity against apomorphine induced behavioral syndrome such as Stereotypy in rat after intraperitoneal administration; activity value ranges from 2.0-2.0. The essentials:
as §1

The subject of test [10] is Rattus norvegicus. Put plainly: Compound was evaluated in vivo for antagonist activity against apomorphine induced behavioral syndrome such as Hyperactivity in rat after intraperitoneal administration; activity value ranges from 1.07-1.15.
The subject of test [11] is Rattus norvegicus. Put plainly: Compound was evaluated in vivo its antagonist activity against apomorphine induced behavioral syndrome such as Stereotypy in rat after intraperitoneal administration; activity value ranges from 6.5-6.8. Summed up:
as §1

Test [12] deals with Rattus norvegicus. Put plainly: Compound was evaluated in vivo for antagonist activity against apomorphine induced behavioral syndrome such as Hyperactivity in rat after intraperitoneal administration; activity value ranges from 6.0-6.2.
Test [13] relates to Rattus norvegicus. Put plainly: Compound was evaluated in vivo for antagonist activity against apomorphine induced behavioral syndrome such as Hyperactivity in rat after intraperitoneal administration; activity value ranges from 0.19-0.20.
The test system of test [14] is Rattus norvegicus. Put plainly: Compound was evaluated in vivo its antagonist activity against apomorphine induced behavioral syndrome such as Stereotypy in rat after intraperitoneal administration activity value ranges from 0.81-0.95. The essentials: as §1
The subject of test [15] is Rattus norvegicus. Put plainly: Compound was evaluated in vivo for antagonist activity against apomorphine induced behavioral syndrome such as Hyperactivity in rat after intraperitoneal administration; activity value ranges from 5.2-6.9.
In test [16] the test system is Rattus norvegicus. Put plainly: Compound was evaluated in vivo for antagonist activity against apomorphine induced behavioral syndrome such as Hyperactivity in rat after intraperitoneal administration; activity value ranges from 2.7-3.8.
In test [17] the test system is Rattus norvegicus. Put plainly: Compound was evaluated in vivo its antagonist activity against apomorphine induced behavioral syndrome such as Stereotypy in rat after intraperitoneal administration; activity value ranges from 15.1-15.8. Summed up: as §1
Test [18] has as its system Rattus norvegicus. Put plainly: Compound was evaluated in vivo for antagonist activity against apomorphine induced behavioral syndrome such as Hyperactivity in rat after intraperitoneal administration; activity value ranges from 0.65-0.85.
Test [19] relates to Rattus norvegicus. Nature of the test: Compound was evaluated in vivo its antagonist activity against apomorphine induced behavioral syndrome such as Stereotypy in rat after intraperitoneal administration; activity value ranges from 2.4-2.7. Summed up:
as §1

Test [20] has as its system Rattus norvegicus. Put plainly: Compound was evaluated in vivo for antagonist activity against apomorphine induced behavioral syndrome such as Hyperactivity in rat after intraperitoneal administration; activity value ranges from 0.46-0.49.
Test [21] deals with Rattus norvegicus. Put plainly: Compound was evaluated in vivo its antagonist activity against apomorphine induced behavioral syndrome such as Stereotypy in rat after intraperitoneal administration; activity value ranges from 1.8-2.2. Summed up:
as §1

The subject of test [22] is Rattus norvegicus. Put plainly: Compound was evaluated in vivo its antagonist activity against apomorphine induced behavioral syndrome such as Stereotypy in rat after intraperitoneal administration; activity value ranges from 13.8-14.1. Summed up:
as §1

Test [23] deals with Rattus norvegicus. Nature of the test: Compound was evaluated in vivo for antagonist activity against apomorphine induced behavioral syndrome such as Hyperactivity in rat after intraperitoneal administration; activity value ranges from 0.78-1.07.
Test [24] concerns Rattus norvegicus. Put plainly: Compound was evaluated in vivo its antagonist activity against apomorphine induced behavioral syndrome such as Stereotypy in rat after intraperitoneal administration; activity value ranges from 0.56-0.95. The essentials: as §1
Test [25] has as its system Rattus norvegicus. Nature of the test: Compound was evaluated in vivo for antagonist activity against apomorphine induced behavioral syndrome such as Hyperactivity in rat after intraperitoneal administration; activity value ranges from 0.45-0.49.
For test [26], the system named is Rattus norvegicus. Nature of the test: Compound was evaluated in vivo for antagonist activity against apomorphine induced behavioral syndrome such as Hyperactivity in rat after intraperitoneal administration; activity value ranges from 0.36-0.43.
Test [27] deals with Rattus norvegicus. Put plainly: Compound was evaluated in vivo its antagonist activity against apomorphine induced behavioral syndrome such as Stereotypy in rat after intraperitoneal administration; activity value ranges from 7.6-8.3. Summed up:
as §1

The subject of test [28] is Rattus norvegicus. Put plainly: Compound was evaluated in vivo its antagonist activity against apomorphine induced behavioral syndrome such as Stereotypy in rat after intraperitoneal administration; activity value ranges from 0.30-0.33. Summed up: as §1
Test [29] has as its system Rattus norvegicus. Put plainly: Compound was evaluated in vivo for antagonist activity against apomorphine induced behavioral syndrome such as Hyperactivity in rat after intraperitoneal administration; activity value ranges from 0.054-0.055.
Test [30] relates to Rattus norvegicus. Nature of the test: Compound was evaluated in vivo its antagonist activity against apomorphine induced behavioral syndrome such as Stereotypy in rat after intraperitoneal administration; activity value ranges from 2.82-3.02. The essentials:
as §1

Test [31] has as its system Rattus norvegicus. Nature of the test: Compound was evaluated in vivo for antagonist activity against apomorphine induced behavioral syndrome such as Hyperactivity in rat after intraperitoneal administration; activity value ranges from 1.58-1.78.
For test [32], the system named is Rattus norvegicus. Nature of the test: Compound was evaluated in vivo its antagonist activity against apomorphine induced behavioral syndrome such as Stereotypy in rat after intraperitoneal administration.
The subject of test [33] is Rattus norvegicus. Nature of the test: Compound was evaluated in vivo for antagonist activity against apomorphine induced behavioral syndrome such as Hyperactivity in rat after intraperitoneal administration; activity value ranges from 0.27-0.35. Summed up:
as §2

Test [34] concerns Rattus norvegicus. Put plainly: Compound was evaluated in vivo for antagonist activity against apomorphine induced behavioral syndrome such as Hyperactivity in rat after intraperitoneal administration; activity value ranges from 0.11-0.16.
The subject of test [35] is Rattus norvegicus. Put plainly: Compound was evaluated in vivo its antagonist activity against apomorphine induced behavioral syndrome such as Stereotypy in rat after intraperitoneal administration; activity value ranges from 0.52-0.55. Summed up:
as §1

By ED50 is commonly meant the dose at which the effect has come halfway, by size or by number of responders. In the case of `CCCc1ccc(OC)c(C(=O)NC[C@@H]2CCCN2CC)c1O`, the median effective dose (ED50) turned out to be 0.16 µmol/kg with Rattus norvegicus [1] and 0.79 µmol/kg in the test on Rattus norvegicus [2].
Regarding `CCN1CCC[C@H]1CNC(=O)c1c(OC)ccc(C)c1O`, the ED50 in the test on Rattus norvegicus [3] worked out at 1.23 µmol/kg; with Rattus norvegicus [4], 0.95 µmol/kg.
Consider `CCc1ccc(OC)c(C(=O)NC[C@@H]2CCCN2CC)c1O`, for which the results for the ED50 with Rattus norvegicus [5] and with Rattus norvegicus [6] were 0.12 µmol/kg and 0.25 µmol/kg, respectively.
In the case of `CCCN1CCC[C@H]1CNC(=O)c1c(OC)ccc(Br)c1O`, the values for the ED50 with Rattus norvegicus [7] and in the test on Rattus norvegicus [8] were 0.43 µmol/kg and 0.66 µmol/kg, respectively.
Regarding `CCN1CCC[C@H]1CNC(=O)c1c(OC)ccc(I)c1OC`, the ED50 with Rattus norvegicus [9] was 2.1 µmol/kg; with Rattus norvegicus [10], 1.12 µmol/kg.
Take `CCN1CCC[C@H]1CNC(=O)c1c(O)ccc(Br)c1OC`: the ED50 with Rattus norvegicus [11] worked out at 6.6 µmol/kg; in the test on Rattus norvegicus [12] it was 6.2 µmol/kg.
Consider `CCN1CCC[C@H]1CNC(=O)c1c(OC)ccc(Cl)c1O`, for which the ED50 in the test on Rattus norvegicus [13] was 0.2 µmol/kg; in the test on Rattus norvegicus [14], 0.87 µmol/kg.
Compound `CCN1CCC[C@H]1CNC(=O)c1c(OC)ccc(Cl)c1OC` yielded an ED50 in the test on Rattus norvegicus [15] of 6.3 µmol/kg.
On to `CCCN1CCC[C@H]1CNC(=O)c1c(OC)ccc(Br)c1OC`, for which the ED50 in the test with Rattus norvegicus [16] amounted to 3.4 µmol/kg; in the test on Rattus norvegicus [17], 15.5 µmol/kg.
Consider `CCN1CCC[C@H]1CNC(=O)c1c(O)ccc(Cl)c1OC`, for which the ED50 with Rattus norvegicus [18] was determined as 0.78 µmol/kg; with Rattus norvegicus [19], 2.5 µmol/kg.
Consider `CCOc1c(Br)ccc(OC)c1C(=O)NC[C@@H]1CCCN1CC`, for which the ED50 came to 0.47 µmol/kg in the test with Rattus norvegicus [20] and 1.9 µmol/kg with Rattus norvegicus [21].
`CCc1ccc(OC)c(C(=O)NC[C@@H]2CCCN2CC)c1OC`: the ED50 was 14.1 µmol/kg in the test with Rattus norvegicus [22] and 0.95 µmol/kg in the test on Rattus norvegicus [23].
With `CCc1ccc(O)c(C(=O)NC[C@@H]2CCCN2CC)c1OC`, the ED50 in the test with Rattus norvegicus [24] came to 0.79 µmol/kg; in the test on Rattus norvegicus [25], 0.47 µmol/kg.
On to `CCN1CCC[C@H]1CNC(=O)c1c(O)cccc1OC`, for which the ED50 is 0.4 µmol/kg in the test on Rattus norvegicus [26] and 7.8 µmol/kg with Rattus norvegicus [27].
In the case of `CCN1CCC[C@H]1CNC(=O)c1c(OC)ccc(Br)c1O` (stereo in doubt; 11), the ED50 in the test on Rattus norvegicus [28] was 0.32 µmol/kg; with Rattus norvegicus [29], 0.055 µmol/kg.
Take `CCN1CCC[C@H]1CNC(=O)c1c(OC)ccc(Br)c1O` (stereo in doubt; 26): the results for the ED50 in the test with Rattus norvegicus [30] and in the test with Rattus norvegicus [31] were 0.32 µmol/kg and 0.055 µmol/kg, respectively.
`O=C(CCCN1CCC(O)(c2ccc(Cl)cc2)CC1)c1ccc(F)cc1` [HALOPERIDOL]: the ED50 in the test with Rattus norvegicus [32] amounted to 0.27 µmol/kg; in the test on Rattus norvegicus [33], 0.29 µmol/kg.
On to `CCN1CCC[C@H]1CNC(=O)c1c(OC)ccc(I)c1O` [IOLOPRIDE], for which the figures for the ED50 in the test on Rattus norvegicus [34] and in the test on Rattus norvegicus [35] were 0.15 µmol/kg and 0.54 µmol/kg, respectively.
